Experimental data taken from ChEMBL document CHEMBL4219175, “Synthesis and biological evaluation of aminothiazoles against Histoplasma capsulatum and Cryptococcus neoformans” (Bioorg Med Chem, 2018).
Converted amounts (≈) assume the structure as drawn.

Legend:
[1] = Therapeutic index, ratio of IC50 for mouse P388D1 cells to IC50 for Histoplasma capsulatum G217B ATCC 26032; assay type: toxicity; settings: read-out: Ratio IC50
Summary of the method: (§1)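 Ratio of P388D1 IC50 (72 h resazurin viability, 80 to 0.3 µM) to yeast IC50 from RPMI/HEPES pH 7.0 broth dilution with A595 turbidity and 4-parameter regression.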

Histoplasma capsulatum [2] = experiment: Antifungal activity against Histoplasma capsulatum G217B ATCC 26032 at pH 7 measured over 5 days; assay type: functional, organism-based; settings: G217B ATCC 26032, 120 h
Summary of the method: (§2)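 Yeasts pre-grown in HMM (37 °C, 5% CO2) to exponential phase, counted by hemacytometer, diluted into RPMI buffered with 25 mM HEPES (pH 7.0) or 25 mM MOPS (pH 5.0) at 5 x 10^5 per well; two-fold dilutions 40 to 0.078 µM, 37 °C, agitated twice daily. A595 read over 5 days, normalized to DMSO controls; 4-day data fitted by 4-parameter regression for IC50; MIC = ≤10% growth.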

P388D1 = experiment: Cytotoxicity against mouse P388D1 cells assessed as reduction in cell viability after 72 hrs by resazurin-based fluorescence assay; settings: P388D1, 72 h
Summary of the method: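 P388D1 cells in Ham's F-12 + 10% FBS + 2 mM L-glutamine seeded at 5 x 10^3 per well, adhered overnight, exposed to compounds 80 to 0.3 µM for 72 h. Viability read as resorufin fluorescence (530/590 nm) after 0.1 mM resazurin, pre-saturation time points, versus untreated cells; three biological replicates; IC50 by non-linear regression.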

Cryptococcus neoformans [3] = experiment: Antifungal activity against wild type fluconazole-sensitive Cryptococcus neoformans serotype A H99 at pH 7 measured over 4 days; assay type: functional, organism-based; settings: var grubii H99 , 96 h
Summary of the method: (§3)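 YPD-grown exponential-phase yeasts, hemacytometer-counted, diluted into RPMI buffered to pH 7.0 with 25 mM HEPES (or pH 5.0 with […] for pH comparison) at 2 x 10^3 per well; two-fold series 40 to 0.078 µM, 37 °C, agitated twice daily. A595 followed over 4 days versus DMSO controls; day-3 turbidity fitted by 4-parameter regression for IC50; MIC = growth ≤10% of untreated.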

Cryptococcus neoformans [4] = experiment: Antifungal activity against fluconazole-resistant Cryptococcus neoformans serotype A MRL862 harboring erg11 mutant measured over 4 days; assay type: functional, organism-based; settings: MRL862, 96 h; summary of the method: as §3
Cryptococcus neoformans [5] = experiment: Antifungal activity against fluconazole-resistant Cryptococcus neoformans serotype A TES9 harboring erg11 mutant measured over 4 days; assay type: functional, organism-based; settings: TES9, 96 h; summary of the method: as §3
Cryptococcus neoformans [6] = experiment: Antifungal activity against wild-type fluconazole-sensitive Cryptococcus neoformans serotype D B3501 measured over 4 days; assay type: functional, organism-based; settings: B3501, 96 h; summary of the method: as §3
[7] = Therapeutic index, ratio of IC50 for mouse P388D1 cells to IC50 for wild type Cryptococcus neoformans serotype A H99; assay type: toxicity; settings: read-out: Ratio IC50; summary of the method: as §1
Histoplasma capsulatum [8] = experiment: Antifungal activity against RFP expressing Histoplasma capsulatum infected in LacZ-expressing mouse P388D1 cells incubated for 6 days measured daily by fluorescence assay; assay type: functional, organism-based; settings: for MIC: 144 h; for IC50: P388D1, 144 h
Summary of the method: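 LacZ-expressing P388D1 macrophages (3x10^4 per well, adhered 3 h) infected with RFP Histoplasma yeasts at MOI 1:2 for 3 h, medium replaced with F-12 + 10% serum, overnight at 37 °C, then compound gradient added for 6 days. RFP fluorescence (530/590 nm) read daily; day-4 values relative to untreated infected cells fitted by non-linear regression; triplicate.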

[9] = Aqueous solubility of the compound at pH 7; assay type: physicochemical; settings: aqueous medium
[10] = Ratio of aqueous solubility at pH 5 to aqueous solubility at pH 7; assay type: physicochemical; settings: buffer
Histoplasma capsulatum [11] = experiment: Antifungal activity against Histoplasma capsulatum G217B ATCC 26032 at pH 5 measured over 5 days; assay type: functional, organism-based; settings: G217B ATCC 26032, 120 h; summary of the method: as §2
Cryptococcus neoformans [12] = experiment: Antifungal activity against wild type fluconazole-sensitive Cryptococcus neoformans serotype A H99 at pH 5 measured over 4 days; assay type: functional, organism-based; settings: var grubii H99 , 96 h; summary of the method: as §3
[13] = Aqueous solubility of the compound at pH 5; assay type: physicochemical; settings: aqueous medium

SMILES | selectivity ratio [1] | IC50 (Histoplasma capsulatum [2]) | MIC90 (Histoplasma capsulatum [2]) | IC50 (P388D1) | IC50 (Cryptococcus neoformans [3]) | MIC90 (Cryptococcus neoformans [3]) | IC50 (Cryptococcus neoformans [4]) | MIC90 (Cryptococcus neoformans [4]) | IC50 (Cryptococcus neoformans [5]) | MIC90 (Cryptococcus neoformans [5]) | IC50 (Cryptococcus neoformans [6]) | MIC90 (Cryptococcus neoformans [6]) | selectivity ratio [7] | also measured
O=C(CCC1CCCCC1)Nc1ncc(Cc2cccc3ccsc23)s1 | 21 | 920 nM | 5 µM (≈ 1.92 µg/mL) | 18900 nM | > 20000 nM | > 40 µM | – | – | – | – | – | – | – | –
OC(Cn1cncn1)(Cn1cncn1)c1ccc(F)cc1F [FLUCONAZOLE] | – | – | – | – | 950 nM | 4.08 µM (≈ 1.25 µg/mL) | 14600 nM | 32.7 µM (≈ 10 µg/mL) | 27400 nM | 65.4 µM (≈ 20 µg/mL) | 130 nM | 2.04 µM (≈ 0.625 µg/mL) | – | –
O=C(Nc1ncc(Cc2cccc3sccc23)s1)C1CCCCC1 | > 200 | 200 nM | 0.31 µM (≈ 0.111 µg/mL) | > 40000 nM | 210 to 370 nM | 0.63 to 1.25 µM (≈ 0.225 to 0.446 µg/mL) | 130 nM | 0.31 µM (≈ 0.111 µg/mL) | 190 nM | 0.31 µM (≈ 0.111 µg/mL) | 160 nM | 0.63 µM (≈ 0.225 µg/mL) | > 108 | MIC (Histoplasma capsulatum [8]): 2.5 µM (≈ 0.891 µg/mL); IC50 (Histoplasma capsulatum [8]): 1210 nM
O=C(Nc1ncc(Cc2cccc3nsnc23)s1)C1CCCCC1 | > 26 | 1540 nM | 2.5 µM (≈ 0.896 µg/mL) | > 40000 nM | 1520 nM | 5 µM (≈ 1.79 µg/mL) | – | – | – | – | – | – | > 26 | –
O=C(CCC1CCCCC1)Nc1ncc(Cc2ccccn2)s1 | > 5 | 8090 nM | 20 µM (≈ 6.59 µg/mL) | > 40000 nM | > 20000 nM | – | – | – | – | – | – | – | – | solubility [9]: 40 µg/mL (≈ 121 µM); Ratio [10]: 1.5; IC50 (Histoplasma capsulatum [11]): > 20000 nM; MIC90 (Histoplasma capsulatum [11]): > 40 µM; IC50 (Cryptococcus neoformans [12]): > 20000 nM; MIC90 (Cryptococcus neoformans [12]): > 40 µM; solubility [13]: 60 µg/mL (≈ 182 µM)
O=C(Nc1ncc(Cc2cccc3ccoc23)s1)C1CCCCC1 | > 95 | 420 nM | 1.25 µM (≈ 0.426 µg/mL) | > 40000 nM | 620 nM | 2.5 µM (≈ 0.851 µg/mL) | 150 nM | 0.63 µM (≈ 0.214 µg/mL) | 410 nM | 0.63 µM (≈ 0.214 µg/mL) | 320 nM | 0.63 µM (≈ 0.214 µg/mL) | > 65 | –
O=C(Nc1ncc(CC2CCCC2)s1)C1CCCCC1 | > 53 | 760 nM | 1.25 µM (≈ 0.366 µg/mL) | > 40000 nM | > 20000 nM | > 40 µM | – | – | – | – | – | – | – | –
O=C(Nc1ncc(Cc2cccc3c2CCC3)s1)C1CCCCC1 | > 160 | 250 nM | 0.63 µM (≈ 0.215 µg/mL) | > 40000 nM | 410 nM | 1.25 µM (≈ 0.426 µg/mL) | 370 nM | 1.25 µM (≈ 0.426 µg/mL) | 450 nM | 1.25 µM (≈ 0.426 µg/mL) | 420 nM | 1.25 µM (≈ 0.426 µg/mL) | > 98 | –
O=C(CCC1CCCCC1)Nc1ncc(CC2CCCC2)s1 | – | > 20000 nM | > 40 µM | – | > 20000 nM | > 40 µM | – | – | – | – | – | – | – | –
O=C(CCC1CCCCC1)Nc1ncc(Cc2ccccc2)s1 | > 50 | 800 nM | 1.25 µM (≈ 0.411 µg/mL) | > 40000 nM | > 20000 nM | > 40 µM | – | – | – | – | – | – | – | –
O=C(CCC1CCCCC1)Nc1ncc(Cc2csc3ccccc23)s1 | 63 | 270 nM | 0.63 µM (≈ 0.242 µg/mL) | 16900 nM | > 20000 nM | > 40 µM | – | – | – | – | – | – | – | –
O=C(c1cnc(NC(=O)C2CCCCC2)s1)c1cccc2ccccc12 | > 211 | 190 nM | 0.31 µM (≈ 0.113 µg/mL) | > 40000 nM | 890 nM | 2.5 µM (≈ 0.911 µg/mL) | 410 nM | 1.25 µM (≈ 0.456 µg/mL) | 470 nM | 1.25 µM (≈ 0.456 µg/mL) | 380 nM | 1.25 µM (≈ 0.456 µg/mL) | > 45 | MIC (Histoplasma capsulatum [8]): 1.25 µM (≈ 0.456 µg/mL); IC50 (Histoplasma capsulatum [8]): 710 nM
O=C(CCC1CCCCC1)Nc1ncc(Cc2cccc3nsnc23)s1 | – | > 20000 nM | > 40 µM | – | > 20000 nM | > 40 µM | – | – | – | – | – | – | – | –
O=C(Nc1ncc(Cc2ccncc2)s1)C1CCCCC1 | – | > 20000 nM | – | – | > 20000 nM | – | – | – | – | – | – | – | – | solubility [9]: 350 µg/mL (≈ 1160 µM); Ratio [10]: 3.4; IC50 (Histoplasma capsulatum [11]): > 20000 nM; MIC90 (Histoplasma capsulatum [11]): > 40 µM; IC50 (Cryptococcus neoformans [12]): > 20000 nM; MIC90 (Cryptococcus neoformans [12]): > 40 µM; solubility [13]: 1190 µg/mL (≈ 3950 µM)
CCc1cnc(NC(=O)C2CCCCC2)s1 | – | > 20000 nM | > 40 µM | – | > 20000 nM | > 40 µM | – | – | – | – | – | – | – | –
